Among the data in PubChem BioAssay AID688 (PCMD, 2007) are inhibition and growth inhibition values, retold here.

Structures are written as SMILES. The whole screen tested about 27,000 compounds, of which about 250 (0.93%) were called active. This is one part of a sample in which actives are shown more often than they occur.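 The calls were made as follows: active = mutant luminescence inhibited past about 50% while wild type luminescence and mutant growth stay under set limits (limit read from the data); inconclusive = mutant versus wild type luminescence inhibition gap past a set limit; inactive = the rest.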

The test can be described thus: GCN4-lacZ reporter reduction in eIF2B-epsilon mutant yeast, primary screen, S. cerevisiae, eIF2B-epsilon R284H, Beta-Glo luminescence (AID 688). The following applies: growth inhibition: measured here: mutant yeast growth, toxicity, concentration not given here; inhibition: stronger effect = higher value, screened at 25 µM (by protocol). The essentials:
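Material: yeast eIF2B-epsilon R284H mutant carrying GCN4–beta-galactosidase fusion. Medium: YPD yeast growth medium. Incubation: 16 h growth with compound at 30 °C, 90 min Beta-Glo step. Signal: Beta-Glo luminescence plus absorbance at 595 nm. Evaluation: % inhibition of reporter signal and growth versus controls. Doses: 25 µM single dose.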
In the case of `O=C(CS(=O)(=O)Cc1ccccc1)Nc1cccnc1`, the inhibition is 11.1% (inactive). For the compound `C/C=C/C(=O)OCC(=O)Nc1ccc(F)cc1Cl`, the growth inhibition is -4.76% and the inhibition is 19.8% (inactive). For the compound `O=c1/c(=C/c2ccc(CNS(=O)(=O)c3ccccc3)o2)sc2n1CCN=2`, the growth inhibition worked out at -8.62% and the inhibition is 62.4% (active). The like results for `CCCCNC(=O)C1CCCNC1=O` (stereo unspecified) were, in that order, 26.5% and 22.2% (inactive). On to `Cc1nc(N2CCOCC2)nc2c1CCCC2`, for which the growth inhibition was 15% and the inhibition is 16.9% (inactive).

`CCOC(=O)c1ccccc1NS(=O)(=O)c1ccc(OC)cc1`: the growth inhibition was 10.5% and the inhibition was -13% (inactive).

As for `CC(=O)NC1=NN(C(C)=O)C(C)(c2ccc(Cl)s2)S1` (stereo unspecified), the growth inhibition was 6.67% and the inhibition is 44.3% (inactive). The like results for `CC(CO)N1CCS(=O)(=O)CC1` (stereo unspecified) were, in that order, 15% and 18.1% (inactive). For `COC(=O)C1=C(C)NC(=O)NC1/C=C/c1ccccc1` (stereo unspecified), the growth inhibition turned out to be -4.55% and the inhibition is 22.3% (inactive). The like results for `O=C(NCc1ccc(Cl)c(Cl)c1)c1cccnc1` were, in that order, -25% and 24.4% (inactive).

Turning to `C=CCNC(=O)CCCC(=O)NCC=C`, the growth inhibition was found to be -4.76% and the inhibition was -58.7% (inactive). For `CCOc1ccccc1NC(=O)C1CCCN(C(=O)Nc2ccccc2)C1` (stereo unspecified) the same measures were -12.5% and 25.3% (inactive). As for `O=c1[nH]c2c(c(=O)n1Cc1ccccc1)CCC2`, the growth inhibition stood at 10.8% and the inhibition is 17.1% (inactive). For the compound `COc1ccc(C2=NO[C@@H]3C(=O)N(Cc4ccccc4)C(=O)[C@H]23)cc1OC`, the growth inhibition was 14.3% and the inhibition was 7.78% (inactive).

Consider `CCOc1ccccc1N=C1NC(=O)CS1`, for which the inhibition is -14.3% (inactive).

In the case of `CCCCOc1ccc(NC(=O)CSCC(=O)OCC)cc1`, the inhibition is 25% (inactive).

For `CCn1nnc(NC(=O)c2cc(Cl)c(OC)c(Cl)c2)n1`, the growth inhibition was 18.5% and the inhibition was 17.4% (inactive). Regarding `CCCC(=O)N(CCc1ccccc1)Cc1nc2ccccc2c(=O)[nH]1`, the growth inhibition was 19% and the inhibition was -3.55% (inactive).

Regarding `C[C@H](NC(=O)OC(C)(C)C)c1nnc(SCC(=O)Nc2ccc(Br)cc2)o1`, the growth inhibition was -11.1% and the inhibition is 14.5% (inactive). Turning to `CCNC(=O)CN(c1ccc(C)cc1)S(=O)(=O)c1ccc(SC)cc1`, the growth inhibition is 13.8% and the inhibition is -15% (inactive). Consider `O=C(O)CSCC(=O)Nc1cccc(C(F)(F)F)c1`, for which the growth inhibition came out at 12.1% and the inhibition was 21.9% (inactive). For `COCc1nnc(NC(=O)CS(=O)(=O)Cc2ccccc2)s1` the same measures were -13.8% and 8.87% (inactive).

With `CC1(C)CC(=O)C=C(NCCCNC2CCCCC2)C1`, the growth inhibition is 8.06% and the inhibition is 53.4% (active). Take `C/C(=N\NS(=O)(=O)c1ccc(Br)cc1)c1cccs1`: the growth inhibition is 2.78% and the inhibition is 11% (inactive). For `CCOC(=O)CSc1nnc(CNC(=O)Cc2ccccc2)n1-c1ccccc1OC` the same measures were -1.72% and 36.1% (inactive).

With `CC1(C)CC(=O)C=C(N2CCCC2)C1`, the inhibition was 30.3% (inactive). Regarding `CCCCCCSc1nsc(N)n1`, the growth inhibition is 5.56% and the inhibition is 30.6% (inactive). For the compound `COCCNC(=O)COc1ccccc1C`, the growth inhibition was 6.67% and the inhibition was 9.39% (inactive). Consider `Cc1ccc(S(=O)(=O)c2c(COC(=O)c3cccc(Cl)c3)c(-c3ccccc3)nn2C)cc1`, for which the growth inhibition stood at 12.1% and the inhibition was 35.8% (inactive). Take `O=C(O)CCSc1nnc(-c2ccccc2)n1-c1ccccc1`: the growth inhibition turned out to be -9.09% and the inhibition is 19.8% (inactive).

Turning to `COc1ccc(-n2nnnc2SCC(=O)Nc2ccccc2)cc1`, the growth inhibition was -13.6% and the inhibition is 0.65% (inactive). For the compound `O=c1c2ccccc2oc2nc3n(c(=O)c12)CCCS3`, the growth inhibition is 4% and the inhibition is 24.9% (inactive). The like results for `Cc1cccc2c(=O)n3c(nc12)CCCCC3` were, in that order, 25.8% and 13.2% (inactive). On to `CCOCN(C(=O)Cn1c(C(C)O)nc2ccccc21)c1c(C)cccc1CC` (stereo unspecified), for which the growth inhibition is -7.69% and the inhibition was 20.1% (inactive). As to `COc1ccc(Cl)cc1C(=O)Nc1ccc(N(C)C(C)=O)cc1`, the growth inhibition was 27.8% and the inhibition was 21.8% (inactive). With `CCOC(=O)c1c(N)sc(C(C)=O)c1C`, the growth inhibition was found to be 19.1% and the inhibition was 2.16% (inactive). For `C=CCSC1=C(C#N)C(c2cc(Br)c(O)c(OC)c2)CC(=O)N1` (stereo unspecified) the same measures were -19.1% and 17.8% (inactive).

Take `O=C(NCC(=O)N(Cc1cccs1)C(C(=O)NC1CCCCC1)c1ccco1)c1cccs1` (stereo unspecified): the growth inhibition was found to be -12.9% and the inhibition is 9.07% (inactive).

`CCOc1ccc(N=C2SC(C(=O)O)CC(=O)N2C)cc1` (stereo unspecified): the growth inhibition was 12% and the inhibition was 24.2% (inactive). The like results for `CC(=O)Nc1ccc(S(=O)(=O)N2CCN(C3CCCCCCC3)CC2)cc1` were, in that order, 9.09% and -9.55% (inactive).

With `CCN(CC(=O)NC1CCS(=O)(=O)C1)c1nc(-c2cccnc2)nc2ccccc12` (stereo unspecified), the growth inhibition is -30.9% and the inhibition was 20.1% (inactive). In the case of `CC(C)n1c(-c2cccs2)nc2ccccc21`, the growth inhibition was found to be 14.7% and the inhibition was 15% (inactive). For `O=C(NCc1ccccn1)c1cc(-c2ccccc2Cl)on1` the same measures were 9.09% and 8.32% (inactive). On to `Cc1ccnc(NC(=O)c2ccc(NC(=O)c3ccco3)cc2)c1`, for which the growth inhibition was found to be -8.33% and the inhibition is 8.24% (inactive). The like results for `COC(=O)C1=C(C(=O)OC)C2(OC1c1ccc(Br)cc1)C(=O)c1ccccc1C2=O` (stereo unspecified) were, in that order, -26.3% and -2.75% (inactive). For `O=C(CSc1nnc(-c2cnccn2)n1Cc1ccco1)c1ccc(Cl)c(Cl)c1` the same measures were -22.6% and 4.49% (inactive). Regarding `CC(C)(C)NC(=O)Cn1c(SCC(=O)Nc2nccs2)nc2ccccc21`, the growth inhibition is -29.4% and the inhibition was 0.21% (inactive). Consider `CCCC(C)C(=O)Nc1ccc(NC(C)=O)cc1` (stereo unspecified), for which the growth inhibition is 2.78% and the inhibition was 11.4% (inactive). As for `Cc1ccc2c(CSc3nncs3)cc(=O)oc2c1`, the growth inhibition was -14.7% and the inhibition is -21.6% (inactive). The like results for `CCC(C(=O)NCc1ccc(OC)cc1)n1nc(C)n2c(cc3occc32)c1=O` (stereo unspecified) were, in that order, -9.52% and 47% (inactive). As for `CNC(=S)N1N=C(c2ccccc2)CC1c1ccc(Br)cc1` (stereo unspecified), the growth inhibition came to -12.5% and the inhibition is 17.7% (inactive). Turning to `CCOn1c(SC(C)C)nc2ccccc2c1=O`, the inhibition is 10.3% (inactive). In the case of `CCCNC(=O)N1CCN(C(=O)NCCC)CC1`, the growth inhibition was 5.13% and the inhibition is 3.89% (inactive). As for `CCOC(=O)CSc1nnc(CNc2ccc(F)cc2)o1`, the growth inhibition was 3.45% and the inhibition is 19.4% (inactive).

As for `CCCCCCNCCn1cnc2c(N)ncnc21`, the inhibition was 37.2% (inactive).

Regarding `Cc1noc(NS(=O)(=O)c2ccc(NC(=O)C34CCC(CC3)C4)cc2)c1C`, the growth inhibition turned out to be 2.7% and the inhibition was -23.3% (inactive).

As usually defined, the inhibition is the drop in the measured response relative to a control, in per cent.
